The subject of assay [1] is PC-3. As to the kind of experiment: Antiproliferative activity against AR-negative human PC3 cells assessed as reduction in cell viability after 5 days by CCK8 assay. The assay is classed as functional, cell-based. The note with it: PC-3, 120 h. The method in brief: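 Cells seeded at 3 × 10^3 per well for 24 h, then dosed in 10-point, 3-fold serial dilution from 10 µM. CCK-8 added after 5 days, 4 h at 37 °C, absorbance at 450 nm. IC50 averaged from three separate determinations (at least two independent runs, duplicate wells). PC-3 grown in DMEM/F12 (1:1), LO2 in RPMI 1640, both with 10% FBS.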

The target in assay [2] is T1, Protein cereblon/Cyclin-dependent kinase 2 (Homo sapiens) (UniProt P24941+Q96SW2). In words: Protac activity at CRBN/CDK2 in AR-negative human PC3 cells assessed as induction of CDK2 protein degradation at 1 uM after 12 hrs by Western blot analysis. The settings on record: PC-3. The assay is classed as cell-based. The method in brief:
(§1)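 PC-3 cells (5 × 10^5 per well) treated 12 h at single concentrations (50 nM, 500 nM, 1, 5 or 30 µM). RIPA lysates (50 µg) run on 10% SDS-PAGE and immunoblotted for CDK2, CDK5, CDK9 with β-tubulin loading control, then detected by chemiluminescence. Band intensities quantified densitometrically.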
(Immunoblotting shows a protein as a band on a membrane.)

Assay [3] deals with T2, Protein cereblon/Cyclin-dependent kinase 9 (Homo sapiens) (UniProt P50750+Q96SW2). In words: Protac activity at CRBN/CDK9 in AR-negative human PC3 cells assessed as induction of CDK9 protein degradation at 1 uM after 12 hrs by Western blot analysis. The note with it: PC-3. The assay is classed as cell-based. An outline of the steps:
(§2)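 PC-3 cells (DMEM/F12 1:1, 10% FBS, 1% pen/strep, 37 °C, 5% CO2) plated at 5 × 10^5 per well, exposed to compound for 12 h. RIPA lysates with protease inhibitors; 50 µg total protein run on 10% SDS-PAGE, transferred to PVDF, blocked in 5% milk/TBS-T. Probed with anti-CDK9 (1/1000), β-tubulin loading control, HRP secondary, chemiluminescence; bands scored as degradation detected or not.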

For assay [4], the target named is T2, Protein cereblon/Cyclin-dependent kinase 9 (Homo sapiens). In words: Protac activity at CRBN/CDK9 in AR-negative human PC3 cells assessed as induction of CDK9 protein degradation at 30 uM after 12 hrs by Western blot analysis. The assay is classed as cell-based. The settings on record: PC-3. The method in brief:
as §2

The target of assay [5] is T1, Protein cereblon/Cyclin-dependent kinase 2 (Homo sapiens). As to the kind of experiment: Protac activity at CRBN/CDK2 in AR-negative human PC3 cells assessed as CDK2 degradation at 1 uM preincubated with pomalidomide for 2 hrs and measured after 8 hrs by Western blot analysis. The settings on record: PC-3. The assay is classed as cell-based. The method in brief: (§3)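 PC-3 cells pretreated 2 h with 10 µM DMSO, AT-7519, pomalidomide or MG-132, then degrader at 1 µM for 8 h. CDK2 immunoblotted against β-tubulin loading control, with 50 µg protein per lane on 10% SDS-PAGE and ECL detection.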

Assay [6] shares this target. In words: Protac activity at CRBN/CDK2 in AR-negative human PC3 cells assessed as CDK2 degradation at 1 uM preincubated with proteasome inhibitor MG132 for 2 hrs and measured after 8 hrs by Western blot analysis. It counts as cell-based. The settings on record: PC-3. An outline of the steps:
as §3

The target of assay [7] is Protein cereblon/Cyclin-dependent kinase 5 (Homo sapiens) (UniProt Q00535+Q96SW2). In words: Protac activity at CRBN/CDK5 in AR-negative human PC3 cells assessed as induction of CDK5 protein degradation at 1 uM after 12 hrs by Western blot analysis. It counts as cell-based. The settings on record: PC-3. The method in brief: as §1
Protein cereblon/Cyclin-dependent kinase 5 (Homo sapiens), sequence (Q00535 whole entry, looked up): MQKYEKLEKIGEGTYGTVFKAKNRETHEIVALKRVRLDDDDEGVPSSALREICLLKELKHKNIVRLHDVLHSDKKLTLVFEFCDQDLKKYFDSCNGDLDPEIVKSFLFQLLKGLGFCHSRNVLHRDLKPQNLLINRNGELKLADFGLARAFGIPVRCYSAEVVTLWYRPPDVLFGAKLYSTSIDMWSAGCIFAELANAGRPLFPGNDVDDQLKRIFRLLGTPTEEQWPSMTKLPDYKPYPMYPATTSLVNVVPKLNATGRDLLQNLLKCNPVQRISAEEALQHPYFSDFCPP
Protein cereblon/Cyclin-dependent kinase 5 (Homo sapiens), sequence (Q96SW2 whole entry, looked up): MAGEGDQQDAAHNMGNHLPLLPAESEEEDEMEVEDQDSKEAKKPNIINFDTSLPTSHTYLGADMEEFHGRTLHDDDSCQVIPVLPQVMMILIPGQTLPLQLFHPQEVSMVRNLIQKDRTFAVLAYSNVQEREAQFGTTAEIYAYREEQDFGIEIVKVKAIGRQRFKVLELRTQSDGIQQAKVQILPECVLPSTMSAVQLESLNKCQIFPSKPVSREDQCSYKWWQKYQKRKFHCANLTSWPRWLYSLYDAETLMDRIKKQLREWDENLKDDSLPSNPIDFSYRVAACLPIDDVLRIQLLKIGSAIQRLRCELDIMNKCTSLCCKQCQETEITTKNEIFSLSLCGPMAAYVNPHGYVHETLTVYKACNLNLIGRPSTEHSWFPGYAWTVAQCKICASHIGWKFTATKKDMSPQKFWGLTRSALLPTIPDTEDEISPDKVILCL
Assay [8] addresses T2, Protein cereblon/Cyclin-dependent kinase 9 (Homo sapiens). In words: Protac activity at CRBN/CDK9 in AR-negative human PC3 cells assessed as induction of CDK9 protein degradation at 5 uM after 12 hrs by Western blot analysis. The assay is classed as cell-based. The note with it: PC-3. The method in brief: as §2
Assay [9] concerns the target T1, Protein cereblon/Cyclin-dependent kinase 2 (Homo sapiens). In words: Protac activity at CRBN/CDK2 in AR-negative human PC3 cells assessed as CDK2 degradation at 1 uM preincubated with AT-7519 for 2 hrs and measured after 8 hrs by Western blot analysis. The settings on record: PC-3.
For assay [10] the target is unchanged. In words: Protac activity at CRBN/CDK2 in AR-negative human PC3 cells assessed as induction of CDK2 protein degradation at 50 nM after 12 hrs by Western blot analysis. The assay is classed as cell-based. The note with it: PC-3. An outline of the steps:
as §1

In assay [11] the target is T2, Protein cereblon/Cyclin-dependent kinase 9 (Homo sapiens). As to the kind of experiment: Protac activity at CRBN/CDK9 in AR-negative human PC3 cells assessed as induction of CDK9 protein degradation at 50 nM after 12 hrs by Western blot analysis. It counts as cell-based. The note with it: PC-3. The method in brief: as §2
For assay [12], the target named is T3, Protein cereblon/Cyclin-dependent kinase 2/Cyclin-dependent kinase 9 (Homo sapiens, UniProt P24941+P50750+Q96SW2). As to the kind of experiment: Protac activity at CRBN/CDK2/CDK9 in AR-negative human PC3 cells assessed as induction of CDK2 protein degradation at 5 uM after 12 hrs by Western blot analysis. The assay is classed as cell-based. The settings on record: PC-3. The method in brief:
as §1

For assay [13], the target named is T3, Protein cereblon/Cyclin-dependent kinase 2/Cyclin-dependent kinase 9. As to the kind of experiment: Protac activity at CRBN/CDK2/CDK9 in AR-negative human PC3 cells assessed as induction of CDK9 protein degradation at 5 uM after 12 hrs by Western blot analysis. It counts as cell-based. The note with it: PC-3. The method in brief: as §1
For assay [14] the target is unchanged. As to the kind of experiment: Protac activity at CRBN/CDK2/CDK9 in AR-negative human PC3 cells assessed as induction of CDK9 protein degradation at 30 uM after 12 hrs by Western blot analysis. The assay is classed as cell-based. The settings on record: PC-3. The method in brief: as §1
Assay [15] has as its system PC-3. In words: Induction of cell cycle arrest in human PC3 cells assessed as accumulation at G0/G1 phase at 3 uM after 48 hrs by propidium iodide staining based flow cytometry (reference value: 59.80%). The assay is classed as functional. (In flow cytometry, cells or beads pass a laser one at a time.)
Assay [16] concerns PC-3. As to the kind of experiment: Induction of cell cycle arrest in human PC3 cells assessed as accumulation at S phase at 3 uM after 48 hrs by propidium iodide staining based flow cytometry (reference value: 17.96%). It counts as functional.
Assay [17] relates to PC-3. In words: Induction of cell cycle arrest in human PC3 cells assessed as accumulation at G2/M phase at 3 uM after 48 hrs by propidium iodide staining based flow cytometry (reference value: 22.24%). It counts as functional.

Activity calls are given as the source filed them. No cut-off for these calls is given here.

T2 sequence (P50750 whole entry, looked up): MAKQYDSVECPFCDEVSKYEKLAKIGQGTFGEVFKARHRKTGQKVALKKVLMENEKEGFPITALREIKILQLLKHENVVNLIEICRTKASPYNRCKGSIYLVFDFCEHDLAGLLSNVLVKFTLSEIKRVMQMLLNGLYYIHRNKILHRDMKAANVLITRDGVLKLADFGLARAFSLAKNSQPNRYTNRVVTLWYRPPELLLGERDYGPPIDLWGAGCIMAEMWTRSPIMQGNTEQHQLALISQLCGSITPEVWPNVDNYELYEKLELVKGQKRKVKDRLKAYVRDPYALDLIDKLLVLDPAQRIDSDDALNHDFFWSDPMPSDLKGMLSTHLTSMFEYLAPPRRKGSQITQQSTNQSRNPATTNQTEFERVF
T2 sequence (Q96SW2 whole entry, looked up): as the sequence (Q96SW2 whole entry, looked up) above

Broadly, the IC50 is the concentration that gives 50% inhibition. Turning to `O=C(CCC(=O)N1CCC(NC(=O)c2n[nH]cc2NC(=O)c2c(Cl)cccc2Cl)CC1)NCCCCNc1cccc2c1C(=O)N(C1CCC(=O)NC1=O)C2=O` (stereo unspecified), in the assay with PC-3 [1], the IC50 stood at 23300 nM.

Turning to `O=C(COc1cccc2c1C(=O)N(C1CCC(=O)NC1=O)C2=O)NCCOCCOCC(=O)N1CCC(NC(=O)c2n[nH]cc2NC(=O)c2c(Cl)cccc2Cl)CC1` (stereo unspecified), the outcome in assay [2], in assay [4] and in assay [8] was Active. For the same molecule, the result in assay [3], in assay [5], in assay [6], in assay [7] and in assay [9] was inactive. For the same molecule, the IC50 in the assay with PC-3 [1] was determined as 840 nM.

As for `O=C(CCC(=O)N1CCN(Cc2ccc(NC(=O)c3n[nH]cc3Nc3ncnc4[nH]ccc34)cc2)CC1)NCCCCCCNc1cccc2c1C(=O)N(C1CCC(=O)NC1=O)C2=O` (stereo unspecified), the result in [3], in assay [4], in [10] and in assay [11] was Active. Besides, the IC50 in the assay on PC-3 [1] was found to be 3600 nM.

As to `O=C(NC1CCNCC1)c1n[nH]cc1NC(=O)c1c(Cl)cccc1Cl` [AT-7519], the IC50 with PC-3 [1] was found to be 710 nM.

For `O=C(COc1cccc2c1C(=O)N(C1CCC(=O)NC1=O)C2=O)NCCCCCC(=O)N1CCC(NC(=O)c2n[nH]cc2NC(=O)c2c(Cl)cccc2Cl)CC1` (stereo unspecified), the outcome in assay [2], in [12], in assay [13] and in [14] was Active. Also, the outcome in assay [3] and in assay [7] was inactive.

`O=C(CCC(=O)N1CCC(NC(=O)c2n[nH]cc2NC(=O)c2c(Cl)cccc2Cl)CC1)NCCCCCCNC(=O)COc1cccc2c1C(=O)N(C1CCC(=O)NC1=O)C2=O` (stereo unspecified): the IC50 in the assay on PC-3 [1] is 1310 nM.

In the case of `O=C(CCC(=O)N1CCC(NC(=O)c2n[nH]cc2NC(=O)c2c(Cl)cccc2Cl)CC1)NCCCOCCOCCOCCCNC(=O)COc1cccc2c1C(=O)N(C1CCC(=O)NC1=O)C2=O` (stereo unspecified), in the assay with PC-3 [1], the IC50 is 2020 nM.

Turning to `O=C(CCC(=O)N1CCN(Cc2ccc(NC(=O)c3n[nH]cc3Nc3ncnc4[nH]ccc34)cc2)CC1)NCCNC(=O)COc1cccc2c1C(=O)N(C1CCC(=O)NC1=O)C2=O` (stereo unspecified), the outcome in [3] and in [4] was Active. Besides, in the assay with PC-3 [1], the IC50 came out at 8030 nM.

Consider `CN1CCN(Cc2ccc(NC(=O)c3n[nH]cc3Nc3ncnc4[nH]ccc34)cc2)CC1`, for which the IC50 in the assay with PC-3 [1] was found to be 690 nM. Moreover, the figures for the Activity in the assay with PC-3 [15], in the assay with PC-3 [16] and with PC-3 [17] were 45.58%, 16.52% and 37.9%, respectively.

In the case of `O=C(COc1cccc2c1C(=O)N(C1CCC(=O)NC1=O)C2=O)NCCOCCOCC(=O)N1CCN(Cc2ccc(NC(=O)c3n[nH]cc3Nc3ncnc4[nH]ccc34)cc2)CC1` (stereo unspecified), the result in assay [3], in assay [4], in [10] and in assay [11] was Active. The IC50 with PC-3 [1] was 3540 nM.

These data come from ChEMBL document CHEMBL4602651, “Development of selective mono or dual PROTAC degrader probe of CDK isoforms” (Eur J Med Chem, 2020).
